This is a sample that favours compounds with a hit; in the whole collection about 3.1% have one here.
OX1R antag-1 – antagonists of human orexin 1 receptor | inhibition, % at 5 µM | AID 434989 | O43613 | 0.43% of 330,000 active | CHO/OX1R cells, Fluo-8 calcium fluorescence, orexin A;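 active = inhibition above its plate's threshold, mean inhibition of all tested compounds on the plate plus 3 SD, cut at about 37% in these data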
OX1R antag-2 – blocks the human orexin 1 receptor; OX1R-expressing cells, FRET antagonist read-out; inhibition, % at 6.6 µM; 1.8% of 330,000 active; AID 485270; in the data active = inhibition mostly above about 38%, no sharp cut-off; inactive = mostly below about 40%
CHO parental Ca – counter-screen: ATP calcium response change in parental CHO cells; parental CHO-K1, ATP-induced calcium, Fluo-8 fluorescence; 0.63% of 330,000 active; inhibition, % at 5.6 µM; AID 463079;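 active = inhibition above that plate's mean sample inhibition plus 3 SD, cut at about 26% in these data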
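Test system: untransfected parental CHO cell line; also added: ATP stimulus; dosing: 5.6 µM, single dose; signal: calcium-sensitive Fluo-8 fluorescence; measure: percent inhibition of ATP-evoked calcium rise, normalized to controls; benchmarks: low control ATP plus DMSO, high control DMSO only; replication: one well per compound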
GPR7 antag – human neuropeptides B/W receptor 1 antagonism; P48145; 1.1% of 290,000 active; inhibition, % at 4.4 µM; GPR7-expressing cells, fluorescence antagonist assay; AID 1861; in the data active = inhibition above about 16%, passing the limit was not always enough;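 also: cells stimulated with the agonist NPW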
Target sequence (P48145 whole entry, looked up): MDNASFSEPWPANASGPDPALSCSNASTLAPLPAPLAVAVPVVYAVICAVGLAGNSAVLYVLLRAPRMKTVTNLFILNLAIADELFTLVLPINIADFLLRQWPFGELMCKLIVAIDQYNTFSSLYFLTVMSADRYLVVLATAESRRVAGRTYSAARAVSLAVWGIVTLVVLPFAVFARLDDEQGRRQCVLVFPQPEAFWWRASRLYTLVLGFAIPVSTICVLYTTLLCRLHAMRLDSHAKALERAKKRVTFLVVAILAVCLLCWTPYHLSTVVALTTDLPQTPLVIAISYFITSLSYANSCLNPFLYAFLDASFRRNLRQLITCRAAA
GalR3 antag – blocks the human galanin receptor 3; HEK293 GalR3-CNG cAMP membrane potential fluorescence; galR3 body fused to GalR1 C-terminus; 0.44% of 360,000 active; O60755; inhibition, % at 3 µM;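 active = inhibition above the screen-wide average plus 3 SD, cut at about 13% in these data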;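 also: forskolin and galanin both at EC90 stimulate the cells; cAMP rise reported by CNG channel membrane potential dye signal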
Target sequence (O60755 1-299 limits assumed): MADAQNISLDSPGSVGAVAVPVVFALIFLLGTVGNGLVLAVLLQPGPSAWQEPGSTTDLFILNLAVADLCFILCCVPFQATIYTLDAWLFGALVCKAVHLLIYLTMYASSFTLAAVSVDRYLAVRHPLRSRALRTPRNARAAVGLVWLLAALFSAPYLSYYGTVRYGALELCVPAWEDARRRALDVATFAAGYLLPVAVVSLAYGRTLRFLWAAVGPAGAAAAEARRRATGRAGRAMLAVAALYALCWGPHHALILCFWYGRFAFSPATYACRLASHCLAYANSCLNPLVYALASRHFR
GPR7 antag cf – human GPR7 antagonism, confirmation assay | shares compounds with GPR7 antag | GPR7-expressing cells, calcium fluorescence antagonist mode | inhibition, % at 4.4 µM | 52% of 2,400 active; in the data active = inhibition above about 24%;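 also: stimulated with the GPR7 agonist NPW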
MCHR1 antag – antagonizes human MCHR1, a GPR7 antagonist counter-screen. shares compounds with GPR7 antag. MCHR1-expressing cells, fluorescence antagonist assay. inhibition, % at 4.4 µM. 62% of 2,400 active. AID 2148; in the data active = inhibition above about 22%
Of the large screens only hits and unclear results are named; the others gave an inactive call (follow-up assays come after a bar, where shown).

CCN(CC)C1CCN(C(=O)c2ccc(OC3CCN(C(=O)CCOC)CC3)cc2)C1 (stereo not drawn)	none (no result: OX1R antag-1, OX1R antag-2, CHO parental Ca, GPR7 antag)
CCCC(C)Sc1nc2c([nH]1)c(=S)n(C)c(=O)n2C (stereo not drawn)	none (no result: OX1R antag-1, OX1R antag-2, CHO parental Ca, GPR7 antag)
COCCN1CCCc2nc(-c3ccc(Br)cc3)ccc21	none (no result: OX1R antag-1, OX1R antag-2, CHO parental Ca, GPR7 antag)
CCOC(=O)c1c(C)oc2c1cc(O)c1ccccc12	none
COC(=O)C1=C(C)N(C)C(=NCc2ccc(C(F)(F)F)cc2)NC1c1cccc(F)c1 (stereo not drawn)	none (no result: OX1R antag-1, OX1R antag-2, CHO parental Ca, GPR7 antag)
O=C(NC(=S)Nc1cccc([N+](=O)[O-])c1)C1CCCCC1	GPR7 antag 32.2 | GPR7 antag cf 33.0 | MCHR1 antag 38.9
CN(C)CCCN(C(=O)CCc1ccccc1)c1nc2ccc(Br)cc2s1	GPR7 antag 23.8 | GPR7 antag cf 67.5 | MCHR1 antag 72.8
COC(=O)/C=C1\OC(C)c2ccccc21 (stereo not drawn)	none (no result: OX1R antag-1, OX1R antag-2, CHO parental Ca, GPR7 antag)
O=C(CNS(=O)(=O)c1ccc([N+](=O)[O-])cc1)N/N=C\c1ccc(O)cc1	GPR7 antag 41 | GPR7 antag cf 46 | MCHR1 antag 34
Cc1cccc(C)c1NC(=O)C(c1ccncc1)N1CCN(CCN(C)C)CC1 (stereo not drawn)	none (no result: OX1R antag-1, OX1R antag-2, CHO parental Ca, GPR7 antag)
O=C(Nc1ccccc1)[C@@H]1[C@@H]2C(=O)N(c3ccc(F)cc3)C(=O)[C@@H]2[C@H]2C=CC=NN21	GPR7 antag 26.8 | GPR7 antag cf inactive | MCHR1 antag inactive
CC(=O)Nc1ccc(S(=O)(=O)NCC2CCN(C(=O)C(=O)c3cc4ccccc4o3)CC2)cc1	none (no result: OX1R antag-1, OX1R antag-2, CHO parental Ca, GPR7 antag)
Cc1ccc2sc(N(CCCN(C)C)C(=O)c3ccc(Br)s3)nc2c1C	GPR7 antag 41.1 | GPR7 antag cf 50.7 | MCHR1 antag 56.2
COC(=O)c1ccc2nc(-c3ccc(Cl)cc3)c(Cc3ccsc3)n2c1	none (no result: OX1R antag-1, OX1R antag-2, CHO parental Ca, GPR7 antag)
COC(=O)C1=C(C)N(Cc2cccc(C(F)(F)F)c2)C(=NCc2ccc(OC)cc2)NC1c1ccc(F)cc1 (stereo not drawn)	none (no result: OX1R antag-1, OX1R antag-2, CHO parental Ca, GPR7 antag)
Cc1cc(C(C)(C)C)oc1C(=O)N(CC(=O)NC1CCCC1)Cc1ccccc1	none
CCC(C)c1ccc(OCC(=O)Nc2ccc3c(c2)C(=O)NC3=O)cc1 (stereo not drawn)	GPR7 antag 30 | GPR7 antag cf 40 | MCHR1 antag 67
Cc1cccc(C)c1-n1nnnc1C(c1ccnc2ccccc12)N(Cc1ccccc1)Cc1ccccc1 (stereo not drawn)	none (no result: OX1R antag-1, OX1R antag-2, CHO parental Ca, GPR7 antag)
O=C(O)c1cccc(NC(=O)c2cccc(S(=O)(=O)N3CCc4ccccc43)c2)c1	none
COc1cc(/C=N/NC(=O)CCn2nnc3ccccc32)ccc1O	none
C=CCOc1c(CNC2CCCC2)cc(Cl)cc1OC	GPR7 antag 26.2 | GPR7 antag cf inactive | MCHR1 antag inactive
CN1OC[C@@H]2CN(C(=S)Nc3cc(C(F)(F)F)cc(C(F)(F)F)c3)[C@H](c3ccccc3Br)C[C@@H]21	none (no result: OX1R antag-1, OX1R antag-2, CHO parental Ca, GPR7 antag)
CCN1CCN(C2=CC3=CC(=C(C#N)C#N)CCC3CC2)CC1 (stereo not drawn)	GPR7 antag 60 (no result: OX1R antag-1, OX1R antag-2, CHO parental Ca, GalR3 antag) | GPR7 antag cf 68 | MCHR1 antag 91
CC(NC(=O)c1ccc([N+](=O)[O-])cc1[N+](=O)[O-])c1ccc(-c2ccccc2)cc1 (stereo not drawn)	none
CN(C1CCCCC1)S(=O)(=O)c1ccc(C(=O)N2CCN(c3nc4ccccc4s3)CC2)cc1	GPR7 antag 22.3 | GPR7 antag cf inactive | MCHR1 antag 44.2
COc1cc(CNC2CCCCCCC2)cc(Cl)c1OC	none
O=C(NCc1cccc(Cl)c1)c1ccc(-c2csnn2)cc1	GPR7 antag 24.9 | GPR7 antag cf inactive | MCHR1 antag inactive
O=C(CCn1nc(-c2ccc(Cl)cc2)c2ccccc2c1=O)Nc1cccnc1	GPR7 antag 21 | GPR7 antag cf inactive | MCHR1 antag inactive
NS(=O)(=O)c1ccc(CCNCc2cc(Cl)ccc2OCc2ccccc2)cc1	GPR7 antag 27.8 | GPR7 antag cf 27.5 | MCHR1 antag 56.9
Cc1ccc(C2C(C#N)=C(N)Oc3n[nH]c(C)c32)cc1 (stereo not drawn)	none
COc1ccc(OC)c(-c2nn(-c3ccccc3)cc2C(=O)N2CCc3ccccc3C2)c1	none (no result: GPR7 antag)
O=C(NCCCN1CCCC1=O)C(=O)NCC1OCCCN1S(=O)(=O)c1ccccc1 (stereo not drawn)	none (no result: OX1R antag-1, OX1R antag-2, CHO parental Ca, GPR7 antag)
COC(=O)c1ccc(NC(=O)C(=O)N2CCN(C(=S)NCCc3ccccc3)CC2)cc1	GPR7 antag 21.5 | GPR7 antag cf inactive | MCHR1 antag inactive
Nc1ccccc1-c1nc2ccccc2[nH]c1=O	none (no result: OX1R antag-1, OX1R antag-2, CHO parental Ca)
Cc1ccc(C(=O)C[n+]2cc(-c3ccc(C)cc3)n3c2CCCCC3)cc1	GPR7 antag 60.0, GalR3 antag 19.9 | GPR7 antag cf 32.2 | MCHR1 antag 50.3
CC(NC(=S)NC1CCCCC1)c1ccc(C(C)(C)C)cc1 (stereo not drawn)	GPR7 antag 25.1 | GPR7 antag cf 39.9 | MCHR1 antag 60.7
c1ccc(-c2csc3ncnc(NCC4COc5ccccc5O4)c23)cc1 (stereo not drawn)	CHO parental Ca 79, GPR7 antag 50, GalR3 antag 88 | GPR7 antag cf 54 | MCHR1 antag 63
COC(=O)[C@@]12C[C@@H](CC(=O)N3CCC(c4ccccc4)CC3)C(=O)N(Cc3ccco3)C1=CCC(C)(C)C2	none (no result: OX1R antag-1, OX1R antag-2, CHO parental Ca, GPR7 antag)
CN1C(=O)C(=C2CCCCCC2)SC1=S	GPR7 antag 31 | GPR7 antag cf inactive | MCHR1 antag inactive
O=C(NC(NC(=S)Nc1c(Cl)cccc1Cl)C(Cl)(Cl)Cl)OCc1ccccc1 (stereo not drawn)	GPR7 antag 27 | GPR7 antag cf 26 | MCHR1 antag 44
CCN1CCN(c2ccc(S(=O)(=O)N3CCCCC3)cc2NC(=O)Cc2c(F)cccc2Cl)CC1	none
COc1ccc(Br)c(C(=O)NC2CCCC2)c1	GPR7 antag 22.2 | GPR7 antag cf inactive | MCHR1 antag inactive
O=c1[nH]c2ccc(S(=O)(=O)NCCO)cc2[nH]1	none
O=[N+]([O-])c1ccc(Oc2ccc(OCc3ccccc3)cc2)nc1	GPR7 antag 61 | GPR7 antag cf 40 | MCHR1 antag 61
Cc1nc(NCCO)c(C#N)c2c1COC(C)(C)C2	GPR7 antag 25.9 | GPR7 antag cf inactive | MCHR1 antag inactive
Cc1cccc2sc(N(CCCN(C)C)C(=O)c3ccc4ncsc4c3)nc12	GPR7 antag 26.2 | GPR7 antag cf 39.2 | MCHR1 antag 29.1
O=C1c2ccccc2C(=O)c2c1cccc2-n1nnc2ccccc21	none
Cc1ccc([C@@H]2C[C@H]3[C@@H](CN2S(=O)(=O)c2ccc(Cl)cc2)C(=O)C[C@@H](c2ccc(C)cc2)N3S(=O)(=O)c2ccc(Cl)cc2)cc1	none (no result: OX1R antag-1, OX1R antag-2, CHO parental Ca, GPR7 antag)
CCOC(=O)/C(=C/C=C1\Sc2cc(C)c(C)cc2N1CC)C(C)=O	GPR7 antag 24.3 (no result: OX1R antag-1, OX1R antag-2, CHO parental Ca) | GPR7 antag cf 38.4 | MCHR1 antag 75.7
COc1ccc(NC(=O)CSCc2ccc(C#N)cc2)c(OC)c1	none
CCOC(=O)c1c(CSCc2ccccc2)oc2ccc(O)c(CN(C)C)c12	GPR7 antag 40.1 | GPR7 antag cf 40.3 | MCHR1 antag 67.8
CCCS(=O)(=O)NC(=O)C1(C)CCN(C(=O)c2cc(C)n(C(C)(C)C)n2)C1 (stereo not drawn)	none (no result: OX1R antag-1, OX1R antag-2, CHO parental Ca, GPR7 antag)
